In ChEMBL document CHEMBL1140302, “Pyrrolo[1,5]benzoxa(thia)zepines as a new class of potent apoptotic agents. Biological studies and identification of an intracellular location of their drug target” (J Med Chem, 2005):

Experiments:
HL-60 = assay: Percent apoptotic activity of compound in human acute myelocytic leukemia HL-60 cells at 10 uM for 16 h; assay type: functional
How it was run: (§1)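 Seeded at 3 × 10⁵ cells/mL and given compound at 10 µM final from ethanol stock (vehicle 1% ethanol) for 16 h. Cytospin, RapiDiff staining, then ~300 cells counted by light microscopy (shrinkage, blebbing, nuclear condensation/fragmentation) for percent apoptosis.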

K562 = assay: Percent apoptotic activity of compound in chronic myelogenous leukemia K562 cells at 10 uM for 16 h; assay type: functional, Homo sapiens; how it was run: as §1
Mus musculus [1] = assay: Effect (30 mg/kg; i.p.) on hematology parameter of BALB/c mice as per the qdx8 schedule; assay type: functional
How it was run: (§2)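 Male Balb/c mice (5-6 weeks old, about 20 g), five per group, dosed ip once daily for 8 consecutive days at 30 mg/kg. Vehicle: Cremophor EL 1:1 with ethanol, then diluted 1:4 in PBS, 10 mL/kg. Vehicle-only control group. Body weight recorded. 24 h after the last dose, retro-orbital blood was taken under CO2 into heparin. RBC, WBC and PLT counted on a cell analyzer. ANOVA and Student's t test.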

NCI-H460 = assay: In vitro cytotoxic activity of compound against human lung carcinoma (NCI-H460) cell lines by sulforhodamine B (SRB) assay; assay type: functional, cell-based
How it was run: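 NCI-H460 seeded at 3 × 10³ cells/well, 24 h at 37 °C, then 24 h drug exposure at 10 decreasing concentrations (200–0.5 µM; drug in 10% DMSO in water; at least eight replicates each). PBS washes, 48 h recovery, TCA fixation, sulforhodamine B staining, bound dye read at 540 nm. IC50 (± SD) from sigmoidal curve fitting.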

LoVo = assay: In vitro cytotoxic activity of compound against (LoVo) human colon adenocarcinoma cells by sulforhodamine B (SRB) assay; assay type: functional, cell-based
How it was run: (§3)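 Seeded at 1 × 10⁴ cells/well and grown 24 h at 37 °C; LoVo in Ham's F12, MesSa in McCoy's 5A, with 10% heat-inactivated FCS. Exposed 24 h to 10 decreasing concentrations (200–0.5 µM; dissolved in 10% DMSO in water; at least eight replicates each). Washed, 48 h recovery, TCA fixation, sulforhodamine B staining, OD 540 nm. IC50 (± SD) by sigmoidal curve fitting.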

Mus musculus [2] = assay: Effect (30 mg/kg; i.p.) on body weight of BALB/c mice according to the qdx8 schedule; initial weight=21.02 grams; assay type: functional; how it was run: as §2
[3] = In vitro cytotoxic activity of compound against (MesSa) human uterine sarcoma cells by sulforhodamine B (SRB) assay; assay type: functional, cell-based; how it was run: as §3
M109 = assay: In vitro cytotoxic activity of compound against (M109) mouse lung carcinoma cells by sulforhodamine B (SRB) assay; assay type: functional, cell-based
HT-29 = assay: In vitro cytotoxic activity of compound against human colon adenocarcinoma (HT-29) cell line by sulforhodamine B (SRB) assay; assay type: functional, cell-based

SMILES: CCCCCC(=O)OC1=C(c2cccc3ccccc23)Oc2ccccc2[N+]2=C1CC=C2
- Apoptotic Activity (HL-60): 0%
- Apoptotic Activity (K562): 0%

SMILES: CCN(CC)C(=O)OC1=C(c2cccc3ccccc23)Sc2ccccc2[N+]2=C1CC=C2
- Apoptotic Activity (HL-60): 12%
- Apoptotic Activity (K562): 7%

SMILES: COc1ccc(C2=C(OC(=O)c3ccncc3)C3=[N+](C=CC3)c3ccccc3S2)cc1
- Apoptotic Activity (HL-60): 31%
- Apoptotic Activity (K562): 32%

SMILES: CCOC(=O)c1ccc2c(c1)OC(c1cccc3ccccc13)=C(OC(=O)N(C)C)C1=[N+]2C=CC1
- Apoptotic Activity (HL-60): 49%
- Apoptotic Activity (K562): 50%

SMILES: CC(=O)OC1=C(c2cccc3ccccc23)Oc2ccccc2[N+]2=C1CC=C2
- Apoptotic Activity (HL-60): 42%
- Apoptotic Activity (K562): 43%

SMILES: CN(C)C(=O)OC1=C(c2cccc3ccccc23)Oc2cc(C(=O)O)ccc2-n2cccc21
- Apoptotic Activity (HL-60): 0%
- Apoptotic Activity (K562): 0%

SMILES: CCCCC(=O)OC1=C(c2cccc3ccccc23)Oc2ccccc2[N+]2=C1CC=C2
- Apoptotic Activity (HL-60): 0%
- Apoptotic Activity (K562): 0%

SMILES: CN(C)C(=O)OC1=C(c2ccc3ccccc3c2)Oc2ccccc2[N+]2=C1CC=C2
- Apoptotic Activity (HL-60): 0%
- Apoptotic Activity (K562): 0%

SMILES: COc1ccc(C2=C(OC(=O)N(C)C)C3=[N+](C=CC3)c3ccccc3S2)cc1
- Apoptotic Activity (HL-60): <10%
- Apoptotic Activity (K562): <10%

SMILES: CN(C)C(=O)OC1=C(c2cccc3ccccc23)Sc2ccccc2[N+]2=C1CC=C2
- Apoptotic Activity (HL-60): 40%
- Apoptotic Activity (K562): 39%

SMILES: CC(=O)OC1=C(c2cccc3ccccc23)Sc2ccccc2[N+]2=C1CC=C2
- Apoptotic Activity (HL-60): 39%
- Apoptotic Activity (K562): 41%

SMILES: O=C(OC1=C(c2cccc3ccccc23)Sc2ccccc2[N+]2=C1CC=C2)c1ccncc1
- Apoptotic Activity (HL-60): 55%
- Apoptotic Activity (K562): 27%

SMILES: CN(C)C(=O)OC1=C(c2cccc3ccccc23)Oc2ccccc2[N+]2=C1CC=C2
- PLT (Mus musculus [1]): 354 10E3/mm3
- RBC (Mus musculus [1]): 9.45 10E6/mm3
- WBC (Mus musculus [1]): 7.03 10^3/mm³
- IC50 (NCI-H460): 1.7 µM
- IC50 (LoVo): 9.2 µM
- Weight (Mus musculus [2]): 20.8 g
- Apoptotic Activity (HL-60): 44%
- IC50 [3]: 7.1 µM
- Apoptotic Activity (K562): 48%
- IC50 (M109): 1.8 µM
- IC50 (HT-29): 1.9 µM

SMILES: CC(=O)OC1=C(c2ccccc2)Oc2ccccc2[N+]2=C1CC=C2
- Apoptotic Activity (HL-60): 0%
- Apoptotic Activity (K562): 0%
